Compounds with a hit are over-represented: about 4.8% of the library has one in this group of screens.
PAFAH1B2 inh: blocks human PAF acetylhydrolase 1b catalytic subunit 2; recombinant PAFAH1B2, FP-rhodamine activity probe, fluorescence polarization; hit rate 1.2% among 340,000; inhibition, % at 3.39 µM; P68402;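 active = inhibition above the mean of all tested compounds plus 3 SD, cut at about 24% in these data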;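 note: 0% = enzyme with DMSO and 100% = wells lacking PAFAH1B2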
Target sequence (P68402 whole entry, looked up): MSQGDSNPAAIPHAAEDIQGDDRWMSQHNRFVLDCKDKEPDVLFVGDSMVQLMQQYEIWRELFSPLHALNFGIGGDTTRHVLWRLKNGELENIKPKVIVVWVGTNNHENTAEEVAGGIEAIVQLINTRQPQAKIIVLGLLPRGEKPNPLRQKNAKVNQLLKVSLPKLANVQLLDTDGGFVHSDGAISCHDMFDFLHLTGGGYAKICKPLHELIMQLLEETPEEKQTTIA
PAFAH1B3 inh: blocks human PAF acetylhydrolase 1B catalytic subunit 3. inhibition, % at 3.39 µM. hit rate 0.28% among 340,000. recombinant PAFAH1B3, FP-rhodamine probe, fluorescence polarization. AID 492972;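 active = inhibition above the screen-wide average of all tested compounds plus 3 SD, cut at about 25% in these data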;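 note: 0% = enzyme with DMSO only and 100% = wells lacking PAFAH1B3 protein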
PAFAH2 FP inh: inhibitors of human PAFAH2; Q99487; recombinant PAFAH2, FP-rhodamine activity probe, fluorescence polarization; inhibition, % at 3.39 µM; hit rate 0.99% among 340,000; AID 492956;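 active = inhibition above the mean over all tested compounds plus 3 SD, cut at about 30% in these data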;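 note: inhibitors block probe labeling of enzyme so polarization drops; 0% = enzyme with DMSO and 100% = wells lacking PAFAH2 protein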
pPAFAH FP inh: pPAFAH (human) enzyme inhibition. Q13093. recombinant pPAFAH, FP-rhodamine probe fluorescence polarization. inhibition, % at 3.39 µM. hit rate 1.5% among 330,000;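 active = inhibition above the mean inhibition across the screen plus 3 SD, cut at about 25% in these data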;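 note: inhibitors block binding of the rhodamine activity-based probe so polarization drops; 0% = enzyme with DMSO and 100% = wells lacking pPAFAH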
UCH37 inh: blocks the human deubiquitinase UCH37; Q9Y5K5; purified proteasome/UCH37, Ub-AMC cleavage fluorescence; inhibition, % (no concentration beside the values); hit rate 0.33% among 330,000; AID 588478;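 active = mean inhibition over replicate wells above about 20%, limit read from the data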;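 note: 0% = compound-free wells with enzyme and 100% = wells lacking proteasome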
Target sequence (Q9Y5K5 whole entry, looked up): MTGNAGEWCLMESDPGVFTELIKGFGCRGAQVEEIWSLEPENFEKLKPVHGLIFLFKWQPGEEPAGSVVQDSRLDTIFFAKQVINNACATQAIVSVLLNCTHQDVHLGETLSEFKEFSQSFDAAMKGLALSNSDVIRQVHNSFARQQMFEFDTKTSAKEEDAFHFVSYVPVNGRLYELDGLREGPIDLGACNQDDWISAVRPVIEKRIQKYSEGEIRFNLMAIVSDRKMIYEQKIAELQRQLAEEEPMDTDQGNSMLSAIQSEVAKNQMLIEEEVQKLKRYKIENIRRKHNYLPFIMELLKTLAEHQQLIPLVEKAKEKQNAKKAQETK
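assay system = human UCH37 enzyme supplied as purified proteasome complex | amount = proteasome at 0.15 nM in the dispensed enzyme solution | schedule = 30 min compound-proteasome preincubation then 25 min substrate reaction, room temperature | measured by = fluorescence, ex 355 nm, em 460 nm | benchmarks = no-proteasome wells (full inhibition) and compound-free wells (no inhibition)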
NR3A LBD binder: modulators (binders) of human NR3A ligand-binding domain | NR3A LBD differential scanning fluorimetry, Tm shift; 0% = protein alone, 100% = glycine-bound protein | Tm shift relative to glycine control, % at 25 µM | hit rate 2.5% among 340,000 | AID 1259313;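 active = melting temperature shift of at least 10% of the positive control shift, at one fixed dose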
An asterisk follows results filed as active; nt = no result shown.

SMILES	PAFAH1B2 inh	PAFAH1B3 inh	PAFAH2 FP inh	pPAFAH FP inh	UCH37 inh	NR3A LBD binder
N#CCC(=O)N/N=C/c1cn(Cc2ccc(Cl)cc2Cl)c2ccccc12	-1	-3	-4	0	nt	24*
CC12CCC3C(=CCc4cc(O)ccc43)C1CC(=NO)C2O (stereo not given)	4	9	4	nt	nt	-1
COc1ccc2c(/C=N/Nc3ccc(C(=O)O)cc3)c[nH]c2c1	-1	6	-4	28*	nt	2
CCN(CC)c1ccc(C=c2sc3nnc(-c4ccccc4Cl)n3c2=O)cc1	nt	nt	nt	nt	8	nt
O=C(NC[C@@H]1CC[C@@H](Cc2ccc(-c3ccccc3)cc2)O1)Nc1ccc(Br)cc1	0	1	-22	-7	nt	24*
COc1ccc(NC(=O)CSc2nnc(Cc3cccs3)n2-c2ccc(C)cc2)cc1	3	-6	-1	16	1	1
Cc1cc(Cl)ccc1NC(=O)CCC(=O)NN=Cc1cc([N+](=O)[O-])ccc1O	nt	nt	nt	nt	1	nt
O=C(NN=Cc1ccc([N+](=O)[O-])cc1)c1c[nH]c2ccccc12	nt	nt	nt	nt	4	nt
Cc1nn(CC(=O)Nc2sc3c(c2C#N)CCC(C(C)(C)C)C3)c(C)c1[N+](=O)[O-] (stereo not given)	3	-6	4	4	1	14*
Cc1[nH]c2ccccc2c1C=NNC(=O)c1cccc(Br)c1	nt	nt	nt	nt	-9	nt
CCOc1cc(C=NNC(=O)CN2CCCCC2)ccc1OCc1ccccc1	nt	nt	nt	nt	4	nt
COc1ccc(/C=C/C(=O)OCC(=O)Nc2cc(S(=O)(=O)N(C)C)ccc2Cl)cc1	4	2	-2	2	1	-3
Cc1nc(CC(=NNc2ccccc2)c2ccc(O)cc2O)cs1	nt	nt	nt	nt	8	nt
O=[N+]([O-])c1ccc(Cl)c(S(=O)(=O)Nc2cccc(-c3ccc(N4CCCC4)nn3)c2)c1	3	9	8	17	3	16*
Cc1cc(C=Nn2cnnc2)c(C)n1-c1ccc(C(=O)O)cc1	nt	nt	nt	nt	8	nt
CC(=NOC(=O)C1CC12CCC2)c1ccc(Br)cc1 (stereo not given)	nt	nt	nt	nt	1	nt
NC(=O)COC(=O)c1cccc(S(=O)(=O)N2CCN(c3ccccc3)CC2)c1	8	7	1	2	4	0
O=[N+]([O-])c1ccc(NN=Cc2ccccc2)nc1	3	12	9	nt	-2	-4
COc1ccc(-c2cc3cccc(OC)c3oc2=O)cc1	4	-1	-9	3	-101	-1
Cc1ccccc1CC1S/C(=N/N=Cc2ccco2)NC1=O (stereo not given)	nt	nt	nt	nt	7	nt
COc1cc(C=NNc2nc3ccccc3o2)cc(OC)c1OC	nt	nt	nt	nt	0	nt
Cc1ccc(C(=O)Nc2ccc(S(=O)(=O)N3CCOCC3)cc2)cc1	2	-4	-6	-5	5	8
Cc1ccc(/C=C2\SC(=S)N(Cc3ccccc3)C2=O)o1	-2	0	-3	10	1	-3
O=C(O)c1ccccc1-c1ccccc1C(=O)NNc1ccccc1	3	5	-8	3	1	14*
C=C(C)COc1ccc(-c2nc(N)ncc2-c2ccc(Cl)cc2)c(O)c1	5	12	-8	-1	3	20*
SMILES	PAFAH1B2 inh	PAFAH1B3 inh	PAFAH2 FP inh	pPAFAH FP inh	UCH37 inh	NR3A LBD binder
O=C(Nc1nc(-c2ccccc2)ns1)c1cccs1	2	4	-2	-1	3	19*
CCOc1cccc(-c2c(C(=O)NN=C(C)c3cccs3)nnn2-c2nonc2N)c1	nt	nt	nt	nt	4	nt
COC(=O)c1ccc(NC(=O)CNc2ccccc2)cc1	2	3	-4	10	4	42*
COc1cccc(NC(=O)Nc2nc(SC(C)(C)C)ns2)c1	-8	-3	-17	-4	3	40*
CN(C)c1nc(=NCc2ccco2)ss1	1	1	-7	8	nt	-7
Cc1nc2c(cc1C(=O)NN=Cc1ccc(O)c(O)c1)c(=O)n(C)c(=O)n2C	nt	nt	nt	nt	2	nt
COc1cccc(C(=O)NNC(=O)c2ccc(NS(=O)(=O)c3cccs3)cc2)c1OC	2	2	4	26*	1	0
Oc1ccc(-c2csc(Nc3ccccn3)n2)c(O)c1	11	6	1	9	-1	36*
Cc1ccc(-c2ccc(C=NNC(=O)C3C(=O)NCC3c3ccccc3)o2)cc1Cl (stereo not given)	nt	nt	nt	nt	-3	nt
COc1ccc(C=NN(C)C2=NS(=O)(=O)c3ccccc32)cc1OC	nt	nt	nt	nt	-69	nt
Cn1cccc1C=NNC(=O)Cc1ccc(Br)c2ccccc12	nt	nt	nt	nt	-1	nt
COc1ccc(Br)cc1C=NNC(=O)c1cc(Br)ccc1O	nt	nt	nt	nt	-69	nt
Cc1ccc(/C=C2\SC(N3CCN(C(c4ccccc4)c4ccccc4)CC3)=NC2=O)o1	-3	-3	4	27*	6	7
CCC/C(=N/Nc1ccc(Cl)cc1)c1cnnc(-c2ccccc2)n1	nt	nt	nt	1	nt	-1
CCC(C)(C)C1CCC2(CC1)NC(=O)N(CC(=O)NCCOc1ccccc1)C2=O (stereo not given)	28*	11	10	-6	5	-1
CCOc1cc(NC(=O)c2ccco2)c(OCC)cc1NC(=O)CCc1ccccc1OC	1	5	-4	21	-16	15*
CC(CC(=O)Nc1ccc(Br)cc1)=NNC(=O)c1cccc(O)c1	nt	nt	nt	nt	5	nt
CC(C1CC2CCC1C2)n1c(-c2ccco2)n[nH]c1=S (stereo not given)	27*	4	10	5	1	-2
CN(C)S(=O)(=O)c1ccc(Cl)c(NC(=O)COc2ccccc2[N+](=O)[O-])c1	3	-4	-1	-1	nt	13*
O=C(/C=C/c1cccc(F)c1)Nc1ccc(S(=O)(=O)N2CCOCC2)cc1	-5	-2	-8	-5	6	37*
COc1cc([C@H]2Oc3cc([C@H]4Oc5cc(O)cc(O)c5C(=O)[C@@H]4O)ccc3O[C@@H]2CO)ccc1O	2	19	0	3	6	-9
O=C(Nc1cccc(Cl)c1)Nc1cccc(Cl)c1	-18	-15	-38	-54	4	33*
Cc1ccc2c(Cl)c(C(=O)NCCc3ccccc3)sc2c1	3	5	-2	5	3	-2
CC(=O)Nc1ccc(C(=O)NN=C(C)CC(=O)Nc2ccc(OCc3ccccc3)cc2)cc1	nt	nt	nt	nt	-1	nt
COC(=O)NN=Cc1cc(C)n(-c2cccc3ccccc23)c1C	nt	nt	nt	nt	3	nt
CC(=NNC(=O)CCC(=O)Nc1ccc(C)c(C)c1)C1CC1	nt	nt	nt	nt	1	nt
O=C(COc1ccccc1[N+](=O)[O-])Nc1ccccc1N1CCCCC1	7	-7	13	6	1	-21
Cc1cc2nc(SCC(=O)N(C)C)c3c(c2cc1C)CCCC3	-5	0	5	31*	2	-1
CCOC(=O)c1cc(C#N)c(Oc2ccccc2)nc1-c1ccccc1	-4	-3	1	5	3	13*

Bioassay records as filed in PubChem BioAssay.
